Data as given in ChEMBL document CHEMBL4196123, “Discovery of an Orally Bioavailable Dual PI3K/mTOR Inhibitor Based on Sulfonyl-Substituted Morpholinopyrimidines” (ACS Med Chem Lett, 2018).
Active and inactive are the calls of the source. The calls are words filed in the database; no cut-off is given here.

Assays:
[1] = Inhibition of PI3K in human PC3 cells assessed as reduction in AKT phosphorylation at Ser473 measured after 2 hrs by fluorescence assay; assay type: cell-based; conditions: PC-3, 2 h
[2] = tested on: T47D; assay: Antiproliferative activity against human T47D cells harboring PI3KCA H1047R mutant after 72 hrs by MTT assay; assay type: functional, cell-based
[3] = tested on: MCF7; assay: Antiproliferative activity against human MCF7 cells harboring PIK3CA E545K mutant after 72 hrs by MTT assay; assay type: functional, cell-based; conditions: MCF7, 72 h
[4] = target: Serine/threonine-protein kinase ATR (Homo sapiens) (UniProt Q13535); assay: Inhibition of ATR in human HT-29 cells assessed as reduction in camptothecin-induced Chk1 phosphorylation at Ser345 residue up to 10 uM pretreated for 1 hr followed by camptothecin addition; assay type: cell-based
Chain of Serine/threonine-protein kinase ATR (Homo sapiens) (Q13535 whole entry, looked up): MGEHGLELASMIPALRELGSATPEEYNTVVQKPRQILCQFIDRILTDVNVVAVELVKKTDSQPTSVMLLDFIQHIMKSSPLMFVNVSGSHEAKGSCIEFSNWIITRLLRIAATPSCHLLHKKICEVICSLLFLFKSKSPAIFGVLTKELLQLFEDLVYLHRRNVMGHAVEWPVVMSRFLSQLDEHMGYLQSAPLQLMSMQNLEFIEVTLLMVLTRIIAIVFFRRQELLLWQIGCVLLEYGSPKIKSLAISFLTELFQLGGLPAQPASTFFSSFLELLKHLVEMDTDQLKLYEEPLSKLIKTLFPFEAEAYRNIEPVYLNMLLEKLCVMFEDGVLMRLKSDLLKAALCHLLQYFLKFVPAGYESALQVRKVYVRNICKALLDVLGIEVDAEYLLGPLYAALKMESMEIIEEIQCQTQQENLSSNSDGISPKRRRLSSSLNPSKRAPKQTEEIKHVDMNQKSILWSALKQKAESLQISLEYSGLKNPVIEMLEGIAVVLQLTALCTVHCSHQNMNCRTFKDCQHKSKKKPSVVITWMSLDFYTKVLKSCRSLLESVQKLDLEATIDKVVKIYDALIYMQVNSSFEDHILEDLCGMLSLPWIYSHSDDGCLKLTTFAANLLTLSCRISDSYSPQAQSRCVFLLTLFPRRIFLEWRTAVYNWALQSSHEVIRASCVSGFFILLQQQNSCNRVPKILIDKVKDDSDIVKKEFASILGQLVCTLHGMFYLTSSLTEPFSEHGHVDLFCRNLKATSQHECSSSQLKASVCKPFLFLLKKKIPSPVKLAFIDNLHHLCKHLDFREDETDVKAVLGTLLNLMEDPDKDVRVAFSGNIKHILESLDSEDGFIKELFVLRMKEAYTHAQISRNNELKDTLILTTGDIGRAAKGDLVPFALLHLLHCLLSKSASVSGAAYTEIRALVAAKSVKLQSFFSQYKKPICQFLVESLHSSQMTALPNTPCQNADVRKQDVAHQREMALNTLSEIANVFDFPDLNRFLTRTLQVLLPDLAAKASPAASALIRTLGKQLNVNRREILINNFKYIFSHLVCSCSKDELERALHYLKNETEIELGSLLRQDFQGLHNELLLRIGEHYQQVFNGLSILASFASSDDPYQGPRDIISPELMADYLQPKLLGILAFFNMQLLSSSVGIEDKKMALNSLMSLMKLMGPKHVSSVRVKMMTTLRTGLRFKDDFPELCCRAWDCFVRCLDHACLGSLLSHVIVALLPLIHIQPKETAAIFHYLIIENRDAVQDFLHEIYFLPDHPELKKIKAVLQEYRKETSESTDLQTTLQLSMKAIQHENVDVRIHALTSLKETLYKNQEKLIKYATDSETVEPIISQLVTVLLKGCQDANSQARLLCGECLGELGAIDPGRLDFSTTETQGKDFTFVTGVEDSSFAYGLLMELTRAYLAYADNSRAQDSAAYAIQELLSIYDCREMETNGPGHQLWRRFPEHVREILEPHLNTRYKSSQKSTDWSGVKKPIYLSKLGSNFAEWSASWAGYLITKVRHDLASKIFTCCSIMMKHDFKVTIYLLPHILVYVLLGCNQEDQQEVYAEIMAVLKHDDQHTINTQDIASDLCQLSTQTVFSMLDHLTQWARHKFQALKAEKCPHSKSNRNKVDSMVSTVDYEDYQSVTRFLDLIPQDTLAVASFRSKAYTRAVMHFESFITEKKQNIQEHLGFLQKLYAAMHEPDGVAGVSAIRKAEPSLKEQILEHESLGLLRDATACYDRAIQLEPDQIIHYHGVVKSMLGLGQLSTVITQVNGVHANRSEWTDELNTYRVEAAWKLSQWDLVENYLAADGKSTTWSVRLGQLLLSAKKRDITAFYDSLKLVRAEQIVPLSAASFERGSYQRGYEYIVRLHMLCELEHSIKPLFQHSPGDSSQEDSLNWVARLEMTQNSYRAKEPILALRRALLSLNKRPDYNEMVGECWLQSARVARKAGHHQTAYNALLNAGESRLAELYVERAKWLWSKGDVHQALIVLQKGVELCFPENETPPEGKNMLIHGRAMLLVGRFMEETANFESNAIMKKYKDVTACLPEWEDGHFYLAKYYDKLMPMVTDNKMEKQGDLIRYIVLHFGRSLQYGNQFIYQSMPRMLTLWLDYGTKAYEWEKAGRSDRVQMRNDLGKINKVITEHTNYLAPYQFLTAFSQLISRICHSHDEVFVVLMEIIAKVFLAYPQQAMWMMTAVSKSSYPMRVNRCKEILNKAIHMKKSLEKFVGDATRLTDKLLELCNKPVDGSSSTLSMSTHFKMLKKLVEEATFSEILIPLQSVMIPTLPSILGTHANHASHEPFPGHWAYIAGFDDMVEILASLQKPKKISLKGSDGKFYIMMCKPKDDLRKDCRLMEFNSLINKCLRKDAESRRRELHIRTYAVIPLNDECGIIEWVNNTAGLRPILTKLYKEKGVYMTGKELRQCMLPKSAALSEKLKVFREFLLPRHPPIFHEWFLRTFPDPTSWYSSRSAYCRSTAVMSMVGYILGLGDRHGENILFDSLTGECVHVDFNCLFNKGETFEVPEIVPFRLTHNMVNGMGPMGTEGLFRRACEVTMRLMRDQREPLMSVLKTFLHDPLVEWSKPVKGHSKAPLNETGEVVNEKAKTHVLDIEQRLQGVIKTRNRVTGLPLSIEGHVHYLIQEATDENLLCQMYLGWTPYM
Outline: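 HT-29 cells were pretreated with compound for 1 h, then exposed to camptothecin to induce DNA damage. ATR activity was read as phosphorylation of its substrate Chk1, with total Chk1 and β-actin as internal controls. […] served as reference inhibitor.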

[5] = Intrinsic clearance in human liver microsomes at […] pretreated up to 45 mins followed by NADPH addition and measured by LC-MS/MS analysis; assay type: ADME, microsome; conditions: read-out: CLH
[6] = Intrinsic clearance in mouse liver microsomes at […] pretreated up to 45 mins followed by NADPH addition and measured by LC-MS/MS analysis; assay type: ADME, microsome; conditions: read-out: CLH
[7] = tested on: HUVEC; assay: Cytotoxicity against HUVEC after 72 hrs by MTT assay; assay type: cell-based; conditions: Homo sapiens
[8] = tested on: HT-29; assay: Cell cycle arrest in human HT-29 cells assessed as accumulation at G2/M phase at 0.111 to 3 uM after 24 hrs by propidium iodide staining based flow cytometry; assay type: functional
[9] = tested on: HT-29; assay: Antitumor activity against human HT-29 cells harboring PIK3CA P449T mutant xenografted in Balb/c nu/nu mouse assessed as tumor growth inhibition at 15 mg/kg, po administered daily via gavage for 27 days relative to control; assay type: functional; conditions: HT-29, po, 648 h, read-out: TGI
Outline: (§1)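 Balb/c nu/nu mice carrying HT-29 xenografts were dosed by daily oral gavage for 27 days, starting when mean tumor size was about 240 mm³; vehicle group as control. Tumor volume estimated over time, and TGI calculated after 27 days. Mean ± SEM, n = 6. Dunnett's multiple comparison test.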

[10] = tested on: HT-29; assay: Antitumor activity against human HT-29 cells harboring PIK3CA P449T mutant xenografted in Balb/c nu/nu mouse assessed as tumor growth inhibition at 30 mg/kg, po administered daily via gavage for 27 days relative to control; assay type: functional; conditions: HT-29, po, 648 h, read-out: TGI; outline: as §1
[11] = tested on: Mus musculus; assay: Toxicity in Balb/c nu/nu mouse xenografted with human HT-29 cells harboring PIK3CA P449T mutant assessed as body weight loss at 60 mg/kg, po administered daily via gavage for 10 days relative to control; conditions: in vivo, 240 h
[12] = target: PI3-kinase p110-alpha/p85-alpha (Homo sapiens, UniProt P42336); assay: Inhibition of recombinant human full length N-terminal His-tagged p110alpha/p85alpha expressed in baculovirus expression system using PIP2 as substrate measured after 1 hr by Alexa633 Tracer-based fluorescence polarization assay
Chain of PI3-kinase p110-alpha/p85-alpha (P27986 whole entry): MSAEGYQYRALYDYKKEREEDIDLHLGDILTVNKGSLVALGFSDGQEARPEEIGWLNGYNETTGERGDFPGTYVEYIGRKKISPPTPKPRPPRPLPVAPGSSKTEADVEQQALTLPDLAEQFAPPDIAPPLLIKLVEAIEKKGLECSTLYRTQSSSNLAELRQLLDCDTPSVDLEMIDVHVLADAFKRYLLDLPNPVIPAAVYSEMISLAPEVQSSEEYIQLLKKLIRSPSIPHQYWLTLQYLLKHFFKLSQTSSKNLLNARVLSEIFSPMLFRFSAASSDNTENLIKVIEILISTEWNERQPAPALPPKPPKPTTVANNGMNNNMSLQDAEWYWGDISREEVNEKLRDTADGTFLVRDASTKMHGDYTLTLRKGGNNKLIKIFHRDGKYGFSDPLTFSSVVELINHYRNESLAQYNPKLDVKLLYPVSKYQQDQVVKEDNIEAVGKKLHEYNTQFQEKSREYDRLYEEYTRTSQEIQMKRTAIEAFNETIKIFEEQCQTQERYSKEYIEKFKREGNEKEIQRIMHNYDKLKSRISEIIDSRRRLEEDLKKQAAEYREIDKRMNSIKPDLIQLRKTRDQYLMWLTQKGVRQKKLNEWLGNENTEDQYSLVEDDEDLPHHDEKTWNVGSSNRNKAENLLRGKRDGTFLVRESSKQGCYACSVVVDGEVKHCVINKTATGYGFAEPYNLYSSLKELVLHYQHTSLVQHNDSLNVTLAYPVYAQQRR
Chain of PI3-kinase p110-alpha/p85-alpha (P42336 whole entry): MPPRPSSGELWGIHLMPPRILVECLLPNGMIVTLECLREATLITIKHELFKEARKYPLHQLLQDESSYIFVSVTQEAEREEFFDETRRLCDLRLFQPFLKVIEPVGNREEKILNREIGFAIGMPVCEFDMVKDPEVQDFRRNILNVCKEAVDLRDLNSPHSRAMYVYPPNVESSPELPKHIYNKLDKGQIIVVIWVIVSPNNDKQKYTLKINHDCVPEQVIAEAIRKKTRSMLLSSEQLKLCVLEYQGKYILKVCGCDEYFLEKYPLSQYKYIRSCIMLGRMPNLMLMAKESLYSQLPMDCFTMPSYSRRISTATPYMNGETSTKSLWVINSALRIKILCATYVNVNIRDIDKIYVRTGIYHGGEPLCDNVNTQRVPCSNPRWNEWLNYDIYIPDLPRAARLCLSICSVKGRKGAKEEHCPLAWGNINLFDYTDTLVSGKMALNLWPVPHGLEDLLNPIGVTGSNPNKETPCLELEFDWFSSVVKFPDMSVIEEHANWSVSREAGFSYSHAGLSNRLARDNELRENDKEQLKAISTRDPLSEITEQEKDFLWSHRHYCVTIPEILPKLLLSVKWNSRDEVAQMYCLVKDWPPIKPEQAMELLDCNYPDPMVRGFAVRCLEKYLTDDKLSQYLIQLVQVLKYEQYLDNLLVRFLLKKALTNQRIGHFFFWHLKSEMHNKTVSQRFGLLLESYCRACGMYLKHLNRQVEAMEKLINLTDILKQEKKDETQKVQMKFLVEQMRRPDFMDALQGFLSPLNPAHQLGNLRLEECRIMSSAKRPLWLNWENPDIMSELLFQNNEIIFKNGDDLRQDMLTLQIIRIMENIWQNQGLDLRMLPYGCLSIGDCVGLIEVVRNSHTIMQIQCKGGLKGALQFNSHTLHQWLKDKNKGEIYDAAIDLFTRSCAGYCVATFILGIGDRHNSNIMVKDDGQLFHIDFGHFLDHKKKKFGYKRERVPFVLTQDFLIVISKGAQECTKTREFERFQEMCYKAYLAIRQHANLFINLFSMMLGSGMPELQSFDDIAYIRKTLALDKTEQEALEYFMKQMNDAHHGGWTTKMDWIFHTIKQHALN
Outline: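 PI3Kα enzyme inhibition; IC50 is the mean of duplicate measurements.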

[13] = target: Serine/threonine-protein kinase mTOR (Homo sapiens, UniProt P42345); assay: Inhibition of recombinant human GST-tagged mTOR catalytic domain (1360 to 2549 residues) expressed in baculovirus expression system using GFP-4EBP1 as substrate measured after 1 hr by Lathascreen method
[14] = target: PI3K p110 beta/p85 alpha (Homo sapiens, UniProt P42338); assay: Inhibition of recombinant human full-length N-terminal His6-tagged p110beta/recombinant human full length p85alpha expressed in baculovirus infected Sf21 insect cells using PIP2 as substrate measured after 1 hr by Alexa633 Tracer-based fluorescence polarization assay
[15] = target: PI3-kinase p110-delta/p85-alpha (Homo sapiens, UniProt O00329); assay: Inhibition of recombinant human full-length N-terminal His6-tagged p110delta/recombinant human full length p85alpha expressed in baculovirus infected Sf21 insect cells using PIP2 as substrate measured after 1 hr by Alexa633 Tracer-based fluorescence polarization assay

Structure (SMILES) | IC50 [1] [nM] | IC50 [2] [nM] | IC50 [3] [nM] | IC50 [12] [nM] | other results
Nc1cc(C(F)(F)F)c(-c2cc(C3(S(=O)(=O)c4ccccc4)CC3)nc(N3CCOCC3)n2)cn1 | 668 | 324 | 513 |  | 
Nc1cc(C(F)(F)F)c(-c2cc(N3CCOCC3)nc(N3CCOCC3)n2)cn1 [BUPARLISIB] | 365 | 286 | 206 |  | inhibition [4]: inactive; CLint scaled [5]: 10.9 mL/min/kg; CLint scaled [6]: 151 mL/min/kg; IC50 [7]: 886 nM; Activity [8]: Active; inhibition in vivo at 15 mg/kg [9]: 39.4%; inhibition in vivo at 30 mg/kg [10]: 55.7%; Activity [11]: > 25%
CCS(=O)(=O)C1(c2cc(-c3cnc(N)cc3C(F)(F)F)nc(N3CCOCC3)n2)CC1 | 301 | 225 | 295 |  | 
CS(=O)(=O)C1(c2cc(-c3cnc(N)cc3C(F)(F)F)nc(N3CCOCC3)n2)CCCC1 | 384 | 218 | 340 |  | 
C[C@H]1COCCN1c1nc(-c2cnc(N)cc2C(F)(F)F)cc(C2(S(C)(=O)=O)CCCC2)n1 | 674 | 139 | 159 | 22 | 
CS(=O)(=O)Cc1cc(-c2cnc(N)cc2C(F)(F)F)nc(N2CCOCC2)n1 | 3010 | 1670 | 1510 |  | IC50 [13]: 14000 nM; inhibition [4]: inactive
C[C@H]1COCCN1c1nc(-c2cnc(N)cc2C(F)(F)F)cc(C2(S(C)(=O)=O)CC2)n1 | 546 | 129 | 112 | 9 to 16 | IC50 [14]: 264 nM; IC50 [15]: 197 nM; IC50 [13]: 2120 nM; inhibition [4]: inactive
Nc1cc(C(F)(F)F)c(-c2cc(C3(S(=O)(=O)c4ccc(F)cc4)CC3)nc(N3CCOCC3)n2)cn1 | 1280 | 619 | 572 | 57 | 
CC(C)C(c1cc(-c2cnc(N)cc2C(F)(F)F)nc(N2CCOCC2)n1)S(C)(=O)=O (configuration not stated) |  |  |  | 218 | 
CC(C)(c1cc(-c2cnc(N)cc2C(F)(F)F)nc(N2CCOCC2)n1)S(=O)(=O)c1ccccc1 | 1550 | 478 | 897 | 9 | 
C[C@H]1COCCN1c1nc(-c2cnc(N)cc2F)cc(C(C)(C)S(C)(=O)=O)n1 | 121 | 33 | 15 | 20 | CLint scaled [5]: 5 to 16 mL/min/kg; CLint scaled [6]: 40 to 140 mL/min/kg
CS(=O)(=O)C1(c2cc(-c3cnc(N)cc3C(F)(F)F)nc(N3CCOCC3)n2)CC1 |  |  |  |  | IC50 [13]: 1680 nM; inhibition [4]: inactive; CLint scaled [5]: 9.86 mL/min/kg; CLint scaled [6]: 185 mL/min/kg
CS(=O)(=O)C(F)(F)c1cc(-c2cnc(N)cc2C(F)(F)F)nc(N2CCOCC2)n1 | 846 | 513 | 408 | 25 | 
CS(=O)(=O)C1(c2cc(-c3cnc(N)cc3F)nc(N3CCOCC3)n2)CC1 | 369 | 62 | 27 | 41 | CLint scaled [5]: 5 to 16 mL/min/kg; CLint scaled [6]: 40 to 140 mL/min/kg
C[C@H]1COCCN1c1nc(-c2cnc(N)cc2C(F)(F)F)cc(C(C)(C)S(C)(=O)=O)n1 | 306 | 175 | 214 |  | 
Nc1cc(C(F)(F)F)c(-c2cc(C3(S(=O)(=O)c4cccc(F)c4)CC3)nc(N3CCOCC3)n2)cn1 | 606 | 242 | 286 | 14 | 
CC(C)(c1cc(-c2cnc(N)cc2F)nc(N2CCOCC2)n1)S(C)(=O)=O | 215 | 123 | 104 | 66 | CLint scaled [5]: 5 to 16 mL/min/kg; CLint scaled [6]: 40 to 140 mL/min/kg
CS(=O)(=O)C1(c2cc(-c3cnc(N)cc3C(F)(F)F)nc(N3CCOCC3)n2)CCCCC1 |  |  |  | 321 | 
CC(C)S(=O)(=O)C1(c2cc(-c3cnc(N)cc3C(F)(F)F)nc(N3CCOCC3)n2)CC1 | 430 | 160 | 437 | 58 | 
CS(=O)(=O)C1(c2cc(-c3cnc(N)cc3C(F)(F)F)nc(N3CCOCC3)n2)CCC1 | 248 | 138 | 134 | 15 | 
C[C@H]1COCCN1c1nc(-c2cnc(N)cc2C(F)(F)F)cc(C2(S(C)(=O)=O)CCC2)n1 | 184 | 93 | 78 | 6 | 
CC(C)(c1cc(-c2cnc(N)cc2C(F)(F)F)nc(N2CCOCC2)n1)S(C)(=O)=O | 312 | 58 | 224 |  | 
C[C@@H]1COCCN1c1nc(-c2cnc(N)cc2C(F)(F)F)cc(C2(S(C)(=O)=O)CC2)n1 |  |  |  | 223 | 
CC(C)S(=O)(=O)C(C)(C)c1cc(-c2cnc(N)cc2C(F)(F)F)nc(N2CCOCC2)n1 | 1180 | 1060 | 599 | 65 | 
Nc1cc(C(F)(F)F)c(-c2cc(C3(S(=O)(=O)c4ccccc4F)CC3)nc(N3CCOCC3)n2)cn1 | 367 | 129 | 184 | 7 | 
CCS(=O)(=O)C(C)(C)c1cc(-c2cnc(N)cc2C(F)(F)F)nc(N2CCOCC2)n1 | 947 | 552 | 512 | 40 | 
CS(=O)(=O)C(F)c1cc(-c2cnc(N)cc2C(F)(F)F)nc(N2CCOCC2)n1 (configuration not stated) | 2450 | 1160 | 1140 | 56 | 
